Key:
[1] = system: BGC-823; assay: Antitumor activity against human BGC823 cells assessed as growth inhibition at 10 uM after 24 hrs by relative to control; assay type: functional; settings: BGC-823, 24 h
Procedure, shortened: (§1)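 MTT growth-inhibition screen: 2.0×10^4 cells per well incubated with test compound for 24 h at 37 °C under 5% CO2. MTT then added, supernatant discarded and DMSO added. Absorbance read at 595 nm. Three separate experiments, each run in triplicate.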

[2] = system: Bcap37; assay: Antitumor activity against human Bcap37 cells assessed as growth inhibition at 10 uM after 24 hrs by relative to control; assay type: functional; settings: Bcap37, 24 h; procedure, shortened: as §1
[3] = system: PC-3; assay: Antitumor activity against human PC3 cells assessed as growth inhibition at 10 uM after 24 hrs by relative to control; assay type: functional; settings: PC-3, 24 h; procedure, shortened: as §1
[4] = system: PC-3; assay: Cytotoxicity against human PC3 cells at 20 uM after 72 hrs by relative to control; assay type: functional; settings: PC-3, 72 h
Procedure, shortened: (§2)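 Cells grown in RPMI 1640 with 10% FBS and plated at 2×10^3 cells/well. Compounds were taken up in DMSO, diluted in medium and given at 1-100 µM for 72 h. Controls received 0.1% DMSO. MTT was read 4 h later as formazan absorbance at 595 nm. % cytotoxicity was blank-corrected against control, IC50 taken at 50% cell survival. Three experiments, each in triplicate.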

[5] = system: PC-3; assay: Cytotoxicity against human PC3 cells at 5 uM after 72 hrs by relative to control; assay type: functional; settings: PC-3, 72 h; procedure, shortened: as §2
[6] = system: PC-3; assay: Cytotoxicity against human PC3 cells at 10 uM after 72 hrs by relative to control; assay type: functional; settings: PC-3, 72 h; procedure, shortened: as §2
[7] = system: PC-3; assay: Cytotoxicity against human PC3 cells at 1 uM after 72 hrs by relative to control; assay type: functional; settings: PC-3, 72 h; procedure, shortened: as §2
[8] = system: PC-3; assay: Cytotoxicity against human PC3 cells after 72 hrs by MTT assay; assay type: functional, cell-based; settings: PC-3, 72 h; procedure, shortened: as §2
[9] = system: BGC-823; assay: Cytotoxicity against human BGC823 cells at 5 uM after 72 hrs by relative to control; assay type: functional; settings: BGC-823, 72 h; procedure, shortened: as §2
[10] = system: BGC-823; assay: Cytotoxicity against human BGC823 cells at 1 uM after 72 hrs by relative to control; assay type: functional; settings: BGC-823, 72 h; procedure, shortened: as §2
[11] = system: BGC-823; assay: Cytotoxicity against human BGC823 cells at 10 uM after 72 hrs by relative to control; assay type: functional; settings: BGC-823, 72 h; procedure, shortened: as §2
[12] = system: BGC-823; assay: Cytotoxicity against human BGC823 cells at 20 uM after 72 hrs by relative to control; assay type: functional; settings: BGC-823, 72 h; procedure, shortened: as §2
[13] = system: BGC-823; assay: Cytotoxicity against human BGC823 cells after 72 hrs by MTT assay; assay type: functional, cell-based; settings: BGC-823, 72 h; procedure, shortened: as §2

| Compound | inhibition at 10 µM [1] [%] | inhibition at 10 µM [2] [%] | inhibition at 10 µM [3] [%] | further results |
| --- | --- | --- | --- | --- |
| CCCOP(=O)(OCCC)C(NC(=S)N[C@@H](Cc1ccccc1)C(=O)NCc1ccccc1)c1ccccc1 (stereo partly drawn) | 35.7 | 35.4 | 33.5 |  |
| CCCCOP(=O)(OCCCC)C(NC(=S)N[C@H](Cc1ccccc1)C(=O)NCc1ccc(F)cc1)c1ccccc1 (stereo partly drawn) | 33.2 | 35.8 | 33.6 |  |
| CCOP(=O)(OCC)C(NC(=S)N[C@@H](Cc1ccccc1)C(=O)NCc1ccccc1F)c1ccccc1 (stereo partly drawn) | 30.1 | 25.9 | 19.3 |  |
| CCCCOP(=O)(OCCCC)C(NC(=S)N[C@@H](Cc1ccccc1)C(=O)NCc1ccccc1)c1ccccc1 (stereo partly drawn) | 21.1 | 34.5 | 22.8 |  |
| CCOP(=O)(OCC)C(NC(=S)N[C@H](Cc1ccccc1)C(=O)NCc1ccccc1F)c1ccccc1 (stereo partly drawn) | 30.1 | 70.2 | 73.1 | inhibition at 20 µM [4]: 97.2%; inhibition at 5 µM [5]: 45.6%; inhibition at 10 µM [6]: 73.1%; inhibition at 1 µM [7]: 4.9%; IC50 [8]: 6.7 µM |
| CCOP(=O)(OCC)C(NC(=S)N[C@H](Cc1ccccc1)C(=O)NCc1ccc(F)cc1)c1ccccc1 (stereo partly drawn) | 44.5 | 34 | 32.4 |  |
| CCCCOP(=O)(OCCCC)C(NC(=S)N[C@@H](Cc1ccccc1)C(=O)NCc1ccc(F)cc1)c1ccccc1 (stereo partly drawn) | 26.1 | 48.4 | 19.7 |  |
| CC(C)OP(=O)(OC(C)C)C(NC(=S)N[C@@H](Cc1ccccc1)C(=O)NCc1ccccc1)c1ccccc1 (stereo partly drawn) | 27.9 | 24.4 | 50.1 | inhibition at 20 µM [4]: 50.1%; inhibition at 5 µM [5]: 12.8%; inhibition at 10 µM [6]: 21.8%; inhibition at 1 µM [7]: 2.7%; IC50 [8]: 19.5 µM |
| CC(C)OP(=O)(OC(C)C)C(NC(=S)N[C@H](Cc1ccccc1)C(=O)NCc1ccccc1)c1ccccc1 (stereo partly drawn) | 29 | 22.9 | 30.5 |  |
| CCCOP(=O)(OCCC)C(NC(=S)N[C@@H](Cc1ccccc1)C(=O)NCc1ccccc1F)c1ccccc1 (stereo partly drawn) | 11.1 | 44.7 | 18.1 |  |
| CCCOP(=O)(OCCC)C(NC(=S)N[C@H](Cc1ccccc1)C(=O)NCc1ccccc1F)c1ccccc1 (stereo partly drawn) | 11.1 | 17.2 | 30.6 |  |
| CCOP(=O)(OCC)C(NC(=S)N[C@@H](Cc1ccccc1)C(=O)NCc1ccccc1)c1ccccc1 (stereo partly drawn) | 18.3 | 16.9 | 20.1 |  |
| CC(C)OP(=O)(OC(C)C)C(NC(=S)N[C@@H](Cc1ccccc1)C(=O)NCc1ccccc1F)c1ccccc1 (stereo partly drawn) | 47.9 | 44.4 | 26.8 |  |
| CCCCOP(=O)(OCCCC)C(NC(=S)N[C@H](Cc1ccccc1)C(=O)NCc1ccccc1F)c1ccccc1 (stereo partly drawn) | 30.1 | 34 | 18 |  |
| CCOP(=O)(OCC)C(NC(=S)N[C@@H](Cc1ccccc1)C(=O)NCc1ccc(F)cc1)c1ccccc1 (stereo partly drawn) | 22.9 | 26.1 | 27.9 |  |
| CCCCOP(=O)(OCCCC)C(NC(=S)N[C@H](Cc1ccccc1)C(=O)NCc1ccccc1)c1ccccc1 (stereo partly drawn) | 22.7 | 46.6 | 21.7 |  |
| CC(C)OP(=O)(OC(C)C)C(NC(=S)N[C@@H](Cc1ccccc1)C(=O)NCc1ccc(F)cc1)c1ccccc1 (stereo partly drawn) | 89.1 | 53.1 | 58.6 | inhibition at 20 µM [4]: 66.7%; inhibition at 5 µM [5]: 17.3%; inhibition at 5 µM [9]: 70.1%; inhibition at 10 µM [6]: 31.4%; inhibition at 1 µM [10]: 30.6%; inhibition at 10 µM [11]: 89.1%; inhibition at 20 µM [12]: 100%; IC50 [13]: 4.7 µM; inhibition at 1 µM [7]: 15.8%; IC50 [8]: 17.2 µM |
| COc1cccc2c1C(=O)c1c(O)c3c(c(O)c1C2=O)C[C@@](O)(C(=O)CO)C[C@@H]3O[C@H]1C[C@H](N)[C@H](O)[C@H](C)O1 [DOXORUBICIN] | 93.8 |  |  | inhibition at 20 µM [4]: 100%; inhibition at 5 µM [5]: 89.4%; inhibition at 10 µM [6]: 98%; inhibition at 1 µM [7]: 36.4%; IC50 [8]: 3.3 µM |
| CCOP(=O)(OCC)C(NC(=S)N[C@H](Cc1ccccc1)C(=O)NCc1ccccc1)c1ccccc1 (stereo partly drawn) | 55.7 | 52.3 | 56.9 | inhibition at 20 µM [4]: 73.8%; inhibition at 5 µM [5]: 21.2%; inhibition at 10 µM [6]: 56.9%; inhibition at 1 µM [7]: 10.4%; IC50 [8]: 11.2 µM |
| CC(C)OP(=O)(OC(C)C)C(NC(=S)N[C@H](Cc1ccccc1)C(=O)NCc1ccccc1F)c1ccccc1 (stereo partly drawn) | 51.6 | 27.8 | 14.3 |  |
| CCCOP(=O)(OCCC)C(NC(=S)N[C@H](Cc1ccccc1)C(=O)NCc1ccccc1)c1ccccc1 (stereo partly drawn) | 24.4 | 49.1 | 30.8 |  |
| CCCOP(=O)(OCCC)C(NC(=S)N[C@H](Cc1ccccc1)C(=O)NCc1ccc(F)cc1)c1ccccc1 (stereo partly drawn) | 53.9 | 12.6 | 30.6 |  |
| CCCOP(=O)(OCCC)C(NC(=S)N[C@@H](Cc1ccccc1)C(=O)NCc1ccc(F)cc1)c1ccccc1 (stereo partly drawn) | 21 | 24 | 56.7 | inhibition at 20 µM [4]: 51.2%; inhibition at 5 µM [5]: 19.8%; inhibition at 10 µM [6]: 28%; inhibition at 1 µM [7]: 18.1%; IC50 [8]: 22.1 µM |
| CC(C)OP(=O)(OC(C)C)C(NC(=S)N[C@H](Cc1ccccc1)C(=O)NCc1ccc(F)cc1)c1ccccc1 (stereo partly drawn) | 20.8 | 27 | 34.8 |  |
| CCCCOP(=O)(OCCCC)C(NC(=S)N[C@@H](Cc1ccccc1)C(=O)NCc1ccccc1F)c1ccccc1 (stereo partly drawn) | 30.1 | 32.1 | 22.5 |  |
